# Source: ChEMBL document CHEMBL4033785, “Increased Potency and Selectivity for Group III Metabotropic Glutamate Receptor Agonists Binding at Dual sites” (J Med Chem, 2018)
# Key:
# [1] = target: Metabotropic glutamate receptor 4 (Homo sapiens, UniProt Q14833); assay: Agonist activity at mGlu4 (unknown origin) expressed in HEK293 cells coexpressing chimeric Gq/i protein assessed as increase in intracellular calcium accumulation by Fluo-4 AM dye based fluorescence assay; type: functional, cell-based
# Sequence of Metabotropic glutamate receptor 4 (Q14833 whole entry): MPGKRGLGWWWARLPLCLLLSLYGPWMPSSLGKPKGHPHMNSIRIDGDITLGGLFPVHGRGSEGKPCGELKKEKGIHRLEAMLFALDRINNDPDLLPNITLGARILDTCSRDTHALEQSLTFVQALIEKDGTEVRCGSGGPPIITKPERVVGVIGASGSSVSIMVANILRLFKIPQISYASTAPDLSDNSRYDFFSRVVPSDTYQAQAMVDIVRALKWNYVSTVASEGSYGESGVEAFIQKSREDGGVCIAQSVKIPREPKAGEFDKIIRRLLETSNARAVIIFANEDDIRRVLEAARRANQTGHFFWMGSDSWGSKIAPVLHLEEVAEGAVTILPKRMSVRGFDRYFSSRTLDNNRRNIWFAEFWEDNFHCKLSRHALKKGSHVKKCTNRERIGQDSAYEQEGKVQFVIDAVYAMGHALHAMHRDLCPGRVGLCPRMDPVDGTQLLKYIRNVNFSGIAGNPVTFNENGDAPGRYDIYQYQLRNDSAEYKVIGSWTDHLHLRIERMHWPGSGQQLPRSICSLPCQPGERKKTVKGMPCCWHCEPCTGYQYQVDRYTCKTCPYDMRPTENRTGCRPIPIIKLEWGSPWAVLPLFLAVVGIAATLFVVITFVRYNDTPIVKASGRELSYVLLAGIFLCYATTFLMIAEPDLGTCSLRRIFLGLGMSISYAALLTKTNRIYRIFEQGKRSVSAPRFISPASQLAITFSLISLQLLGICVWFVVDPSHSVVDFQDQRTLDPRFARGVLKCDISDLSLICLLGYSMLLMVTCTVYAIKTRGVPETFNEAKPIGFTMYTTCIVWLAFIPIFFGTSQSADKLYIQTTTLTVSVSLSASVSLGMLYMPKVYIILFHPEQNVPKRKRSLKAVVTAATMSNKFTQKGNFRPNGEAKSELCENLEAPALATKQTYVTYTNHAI
# [2] = target: T1, Metabotropic glutamate receptor 8 (Homo sapiens, UniProt O00222); assay: Agonist activity at mGlu8 (unknown origin) expressed in HEK293 cells coexpressing chimeric Gq/i protein assessed as increase in intracellular calcium accumulation by Fluo-4 AM dye based fluorescence assay; type: functional, cell-based
# T1 sequence (O00222 whole entry): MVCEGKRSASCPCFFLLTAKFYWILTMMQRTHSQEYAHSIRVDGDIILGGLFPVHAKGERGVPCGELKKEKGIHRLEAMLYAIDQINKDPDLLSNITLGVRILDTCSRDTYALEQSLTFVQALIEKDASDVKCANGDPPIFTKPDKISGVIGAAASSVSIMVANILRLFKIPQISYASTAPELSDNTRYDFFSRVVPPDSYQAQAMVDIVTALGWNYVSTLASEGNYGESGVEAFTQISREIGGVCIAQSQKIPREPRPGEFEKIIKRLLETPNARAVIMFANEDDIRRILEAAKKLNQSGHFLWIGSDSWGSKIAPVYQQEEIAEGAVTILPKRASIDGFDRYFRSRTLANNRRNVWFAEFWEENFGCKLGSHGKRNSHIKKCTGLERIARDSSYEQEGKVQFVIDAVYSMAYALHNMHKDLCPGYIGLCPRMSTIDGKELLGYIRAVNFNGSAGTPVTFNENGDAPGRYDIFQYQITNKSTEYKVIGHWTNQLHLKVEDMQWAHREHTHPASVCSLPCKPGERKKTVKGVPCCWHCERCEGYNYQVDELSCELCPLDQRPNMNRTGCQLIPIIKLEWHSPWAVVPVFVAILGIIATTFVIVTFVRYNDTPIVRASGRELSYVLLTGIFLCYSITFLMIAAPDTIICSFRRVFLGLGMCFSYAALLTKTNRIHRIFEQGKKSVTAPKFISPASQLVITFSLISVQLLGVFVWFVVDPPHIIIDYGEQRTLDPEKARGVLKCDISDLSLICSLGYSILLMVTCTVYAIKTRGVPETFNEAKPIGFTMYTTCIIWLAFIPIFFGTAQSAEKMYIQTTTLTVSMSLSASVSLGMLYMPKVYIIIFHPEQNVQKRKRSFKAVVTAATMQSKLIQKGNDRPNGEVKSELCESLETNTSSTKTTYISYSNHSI
# [3] = target: Metabotropic glutamate receptor 6 (Homo sapiens, UniProt O15303); assay: Agonist activity at mGlu6 (unknown origin) expressed in HEK293 cells coexpressing chimeric Gq/i protein assessed as increase in intracellular calcium accumulation by Fluo-4 AM dye based fluorescence assay; type: functional, cell-based
# Sequence of Metabotropic glutamate receptor 6 (O15303 whole entry): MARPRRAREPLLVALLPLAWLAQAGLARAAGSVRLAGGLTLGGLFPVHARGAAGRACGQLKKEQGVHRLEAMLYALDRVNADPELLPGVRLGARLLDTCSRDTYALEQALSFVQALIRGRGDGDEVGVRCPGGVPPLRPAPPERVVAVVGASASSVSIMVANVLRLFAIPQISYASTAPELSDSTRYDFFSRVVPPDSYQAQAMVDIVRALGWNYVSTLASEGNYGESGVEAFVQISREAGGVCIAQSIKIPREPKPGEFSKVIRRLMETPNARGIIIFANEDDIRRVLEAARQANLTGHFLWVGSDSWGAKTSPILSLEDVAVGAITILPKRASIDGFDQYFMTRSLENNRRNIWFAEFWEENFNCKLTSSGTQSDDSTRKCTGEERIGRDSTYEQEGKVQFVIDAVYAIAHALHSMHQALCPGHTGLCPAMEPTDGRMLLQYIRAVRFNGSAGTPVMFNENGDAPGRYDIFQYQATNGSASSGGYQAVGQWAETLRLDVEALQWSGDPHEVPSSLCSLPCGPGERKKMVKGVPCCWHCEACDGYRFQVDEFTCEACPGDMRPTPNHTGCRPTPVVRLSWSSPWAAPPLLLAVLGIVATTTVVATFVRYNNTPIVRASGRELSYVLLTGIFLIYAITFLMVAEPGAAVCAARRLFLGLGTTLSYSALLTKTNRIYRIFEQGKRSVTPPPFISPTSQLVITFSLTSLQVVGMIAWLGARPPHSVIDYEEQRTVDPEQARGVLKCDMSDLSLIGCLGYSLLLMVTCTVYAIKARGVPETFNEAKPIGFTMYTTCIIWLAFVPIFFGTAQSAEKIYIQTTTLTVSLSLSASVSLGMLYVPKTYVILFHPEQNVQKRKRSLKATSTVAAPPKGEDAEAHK
# [4] = target: Metabotropic glutamate receptor 7 (Homo sapiens, UniProt Q14831); assay: Agonist activity at mGlu7 (unknown origin) expressed in HEK293 cells coexpressing chimeric Gq/i protein assessed as increase in intracellular calcium accumulation by Fluo-4 AM dye based fluorescence assay; type: functional, cell-based
# Sequence of Metabotropic glutamate receptor 7 (Q14831 whole entry): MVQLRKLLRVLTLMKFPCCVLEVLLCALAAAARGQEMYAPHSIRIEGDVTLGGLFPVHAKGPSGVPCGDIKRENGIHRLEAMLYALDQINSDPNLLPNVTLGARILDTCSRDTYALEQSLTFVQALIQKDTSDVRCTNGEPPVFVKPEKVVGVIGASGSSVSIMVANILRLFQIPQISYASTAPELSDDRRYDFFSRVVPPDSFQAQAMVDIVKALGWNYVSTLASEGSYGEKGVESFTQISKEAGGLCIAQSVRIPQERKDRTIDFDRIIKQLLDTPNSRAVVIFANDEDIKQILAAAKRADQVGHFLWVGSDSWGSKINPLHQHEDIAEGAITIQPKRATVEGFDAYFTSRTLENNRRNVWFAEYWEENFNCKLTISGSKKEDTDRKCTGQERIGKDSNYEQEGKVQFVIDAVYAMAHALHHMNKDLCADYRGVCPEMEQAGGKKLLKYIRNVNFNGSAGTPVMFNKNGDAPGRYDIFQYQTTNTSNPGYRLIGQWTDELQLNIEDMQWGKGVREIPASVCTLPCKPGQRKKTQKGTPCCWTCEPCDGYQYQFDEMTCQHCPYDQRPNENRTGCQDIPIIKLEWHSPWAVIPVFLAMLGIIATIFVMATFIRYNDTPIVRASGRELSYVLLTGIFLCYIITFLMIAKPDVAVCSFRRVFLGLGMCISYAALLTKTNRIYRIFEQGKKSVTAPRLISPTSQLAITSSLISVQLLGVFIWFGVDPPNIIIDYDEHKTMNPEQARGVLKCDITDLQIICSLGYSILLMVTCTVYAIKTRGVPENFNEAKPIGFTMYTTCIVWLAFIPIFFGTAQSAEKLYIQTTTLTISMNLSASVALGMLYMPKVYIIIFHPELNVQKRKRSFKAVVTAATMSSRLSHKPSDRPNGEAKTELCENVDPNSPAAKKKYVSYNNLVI
# [5] = species: Homo sapiens; assay: Selectivity ratio of EC50 for mGlu8 (unknown origin) expressed in HEK293 cells coexpressing chimeric Gq/i protein assessed as increase in intracellular calcium accumulation to EC50 for mGlu4 (unknown origin) expressed in HEK293 cells coexpressing chimeric Gq/i protein assessed as increase in intracellular calcium accumulation; type: cell-based
# In short: (§1)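 Ratio of mGlu8 EC50 to mGlu4 EC50, both from the same functional assay. Both receptors were co-expressed in HEK293 cells with chimeric G-protein and EAAT3 and read by 3H-IP accumulation or by Fluo-4 Ca2+ release.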
# [6] = target: T1, Metabotropic glutamate receptor 8; assay: Agonist activity at mGlu8 (unknown origin) expressed in HEK293 cells coexpressing chimeric Gq/i protein assessed as [3H]inositol phosphate accumulation after 30 mins by scintillation and luminescence counting method; type: functional, cell-based
# In short: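 Receptor transiently co-expressed in HEK293 cells (electroporation) with chimeric G-protein and glutamate transporter EAAT3. Cells labelled overnight with 3H-myoinositol, stimulated with agonist 30 min, lysed 1 h in cold 0.1 M formic acid. 3H-IP isolated on Dowex ion exchange and counted. IP expressed relative to IP plus membrane radioactivity. Points in triplicate; EC50 from Hill-equation fit.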
# [7] = species: Homo sapiens; assay: Selectivity ratio of EC50 for mGlu8 (unknown origin) expressed in HEK293 cells coexpressing chimeric Gq/i protein assessed as [3H]inositol phosphate accumulation to EC50 for mGlu4 (unknown origin) expressed in HEK293 cells coexpressing chimeric Gq/i protein assessed as [3H]inositol phosphate accumulation; type: cell-based; in short: as §1
Structure (SMILES),EC50 [1] [µM],EC50 [2] [µM],EC50 [3] [µM],EC50 [4] [µM],Ratio EC50 [5],EC50 [6] [µM],Ratio EC50 [7]
N[C@@H](CCP(=O)(O)[C@@H](O)c1cccc([N+](=O)[O-])c1)C(=O)O,0.32,1.3,3.2,> 100,,,
N[C@@H](CCP(=O)(O)C(O)c1ccnc(O)c1)C(=O)O (some centres not stated),42,81,,,1.9,,
N[C@@H](CCP(=O)(O)C(O)c1cc([N+](=O)[O-])cc([N+](=O)[O-])c1)C(=O)O (some centres not stated),,,,,,6.6,4.5
N[C@@H](CCP(=O)(O)C(O)c1ccc(C(F)(F)F)cc1)C(=O)O (some centres not stated),,,,,,34,2.3
N[C@@H](CCP(=O)(O)[C@@H](O)c1ccc(O)c([N+](=O)[O-])c1)C(=O)O,4.5,39.8,68.4,295,8.5,,
N[C@@H](CCP(=O)(O)C(O)c1ccc(C(F)(F)F)o1)C(=O)O (some centres not stated),,,,,,5.2,3.1
N[C@@H](CCP(=O)(O)C(O)c1cccc([N+](=O)[O-])c1O)C(=O)O (some centres not stated),,,,,,21.2,0.92
N[C@@H](CCP(=O)(O)C(O)c1cc(F)c(O)c([N+](=O)[O-])c1)C(=O)O (some centres not stated),1.95,23.4,1.07,51.2,12,,
N[C@@H](CCP(=O)(O)C(O)c1cccc([N+](=O)[O-])c1)C(=O)O (mixture of isomers),,,,,2,,2.8
N[C@@H](CCP(=O)(O)C(O)c1ccncc1)C(=O)O (some centres not stated),28,26.2,,,1,,
N[C@@H](CCP(=O)(O)C(O)c1coc(C(=O)O)c1)C(=O)O (some centres not stated),,,,,,9.2,4.6
N[C@@H](CCP(=O)(O)C(O)c1ccc(O)c(C(=O)O)c1)C(=O)O (some centres not stated),15.8,40,,,2.5,,
CC(=O)c1ccc(C(O)P(=O)(O)CC[C@H](N)C(=O)O)cc1 (some centres not stated),,,,,,14,1.8
Nc1ccc(C(O)P(=O)(O)CC[C@H](N)C(=O)O)cc1 (some centres not stated),8.8,8.4,,11.6,0.9,8.4,0.9
N[C@@H](CCP(=O)(O)[C@H](O)c1cccc([N+](=O)[O-])c1)C(=O)O,1,1.25,2.4,> 100,1.2,,
N[C@@H](CCP(=O)(O)Cc1cccc(C(=O)O)c1)C(=O)O,> 100,,,,,511,2.4
N[C@@H](CCP(=O)(O)C(O)c1cc([N+](=O)[O-])cc([N+](=O)[O-])c1O)C(=O)O (some centres not stated),,,,,,4.5,1.9
COc1cc([C@H](O)P(=O)(O)CC[C@H](N)C(=O)O)cc([N+](=O)[O-])c1O,4.4,26,2.4,100,,,
COc1cc(CP(=O)(O)CC[C@H](N)C(=O)O)cc([N+](=O)[O-])c1O,19,28,,,1.5,,
N[C@@H](CCP(=O)(O)C(O)c1ccc(O)cc1)C(=O)O (some centres not stated),7.7,25,,,3.2,,
CCOc1cc([C@@H](O)P(=O)(O)CC[C@H](N)C(=O)O)cc([N+](=O)[O-])c1O,5.1,22,,,4.4,,
N[C@@H](CCP(=O)(O)[C@H](O)c1ccc(O)c([N+](=O)[O-])c1)C(=O)O,0.5,31.4,3.6,62,61,,

Structure (SMILES),EC50 [1] [µM],EC50 [2] [µM],EC50 [3] [µM],EC50 [4] [µM],Ratio EC50 [5],EC50 [6] [µM],Ratio EC50 [7]
COc1ccc(C(O)P(=O)(O)CC[C@H](N)C(=O)O)cc1 (some centres not stated),6.5,61,23,,9.3,,
COc1ccc(C(O)P(=O)(O)CC[C@H](N)C(=O)O)cc1[N+](=O)[O-] (some centres not stated),3.5,3.8,,,1,2.7,1.7
N[C@@H](CCP(=O)(O)C(O)c1c[nH]c2ncccc12)C(=O)O (some centres not stated),3.4,6.9,,,2,,
COc1cc([C@@H](O)P(=O)(O)CC[C@H](N)C(=O)O)cc([N+](=O)[O-])c1O,0.72,18,1.1,63,,,
CCOc1cc([C@H](O)P(=O)(O)CC[C@H](N)C(=O)O)cc([N+](=O)[O-])c1O,6.4,6.5,,,1,,
N[C@@H](CCP(=O)(O)C(O)c1c([N+](=O)[O-])cccc1[N+](=O)[O-])C(=O)O (some centres not stated),,,,,,2.9,1.7
N[C@@H](CCP(=O)(O)C(O)c1ccc(O)c([N+](=O)[O-])c1)C(=O)O (some centres not stated),1.5,73,,,48,,18
N#Cc1cccc(C(O)P(=O)(O)CC[C@H](N)C(=O)O)c1 (some centres not stated),,,,,,219,5.3
CCOc1cc(C(O)P(=O)(O)CC[C@H](N)C(=O)O)cc([N+](=O)[O-])c1O (mixture of isomers),,20,,,2.4,,
NC(c1cccc([N+](=O)[O-])c1)P(=O)(O)CC[C@H](N)C(=O)O (some centres not stated),,,,,,,4.1
NC(c1csc([N+](=O)[O-])c1)P(=O)(O)CC[C@H](N)C(=O)O (some centres not stated),,,,,,1.8,2.2
N[C@@H](CCP(=O)(O)C(O)c1ccc([N+](=O)[O-])cc1[N+](=O)[O-])C(=O)O (some centres not stated),,,,,,4.6,3.1
N[C@@H](CCP(=O)(O)C(NCc1ccccc1)c1cccc([N+](=O)[O-])c1)C(=O)O (some centres not stated),25.3,29.7,,,1.2,,
N[C@@H](CCP(=O)(O)C(O)c1ccc(OCC(=O)O)cc1)C(=O)O (some centres not stated),,,,,256,,
N[C@@H](CCP(=O)(O)C(NCc1cccc2ccccc12)c1cccc([N+](=O)[O-])c1)C(=O)O (some centres not stated),7.9,35.4,,,4.3,,
N[C@@H](CCP(=O)(O)C(O)c1ccc(O)nc1)C(=O)O (some centres not stated),33,17,,,0.5,,
CCCCCCNC(c1cccc([N+](=O)[O-])c1)P(=O)(O)CC[C@H](N)C(=O)O (some centres not stated),25,22.8,,,0.9,,
CS(=O)(=O)c1ccc(C(O)P(=O)(O)CC[C@H](N)C(=O)O)cc1 (some centres not stated),59,> 100,> 100,> 100,,,
N[C@@H](CCP(=O)(O)C(O)c1cc([N+](=O)[O-])ccc1O)C(=O)O (some centres not stated),,,,,,4.2,4.6
N[C@@H](CCP(=O)(O)C(NCCc1ccccc1)c1cccc([N+](=O)[O-])c1)C(=O)O (some centres not stated),4.41,7.2,,,1.6,,
CCCCCCCCNC(c1cccc([N+](=O)[O-])c1)P(=O)(O)CC[C@H](N)C(=O)O (some centres not stated),6.1,38,,,6.3,,
N[C@@H](CCP(=O)(O)C(O)c1ccc([N+](=O)[O-])c(O)c1)C(=O)O (some centres not stated),,,,,,19.8,8.7
